How the values were obtained:
[1] = biological target: T1, Prostaglandin E2 receptor EP1 subtype (Homo sapiens, UniProt P34995); experiment: Antagonist activity at human recombinant EP1 receptor expressed in CHO cells assessed as luciferase activity by Schild assay; format: functional, cell-based; settings: read-out: pA2 (converted)
T1 sequence (P34995 whole entry): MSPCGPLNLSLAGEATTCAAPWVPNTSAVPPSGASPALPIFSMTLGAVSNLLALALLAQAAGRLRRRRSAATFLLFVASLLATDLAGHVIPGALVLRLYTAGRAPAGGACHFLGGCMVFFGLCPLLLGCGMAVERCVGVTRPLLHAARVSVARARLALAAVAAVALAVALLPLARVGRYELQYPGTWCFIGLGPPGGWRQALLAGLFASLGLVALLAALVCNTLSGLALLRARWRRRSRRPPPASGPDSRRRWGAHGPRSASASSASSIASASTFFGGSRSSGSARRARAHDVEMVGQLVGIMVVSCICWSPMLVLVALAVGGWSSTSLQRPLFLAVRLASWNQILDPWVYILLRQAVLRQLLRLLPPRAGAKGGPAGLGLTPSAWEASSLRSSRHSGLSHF

[2] = biological target: T2, Cytochrome P450 1A2 (Homo sapiens, UniProt P05177); experiment: Inhibition of human CYP1A2; format: ADME
T2 sequence (P05177 whole entry): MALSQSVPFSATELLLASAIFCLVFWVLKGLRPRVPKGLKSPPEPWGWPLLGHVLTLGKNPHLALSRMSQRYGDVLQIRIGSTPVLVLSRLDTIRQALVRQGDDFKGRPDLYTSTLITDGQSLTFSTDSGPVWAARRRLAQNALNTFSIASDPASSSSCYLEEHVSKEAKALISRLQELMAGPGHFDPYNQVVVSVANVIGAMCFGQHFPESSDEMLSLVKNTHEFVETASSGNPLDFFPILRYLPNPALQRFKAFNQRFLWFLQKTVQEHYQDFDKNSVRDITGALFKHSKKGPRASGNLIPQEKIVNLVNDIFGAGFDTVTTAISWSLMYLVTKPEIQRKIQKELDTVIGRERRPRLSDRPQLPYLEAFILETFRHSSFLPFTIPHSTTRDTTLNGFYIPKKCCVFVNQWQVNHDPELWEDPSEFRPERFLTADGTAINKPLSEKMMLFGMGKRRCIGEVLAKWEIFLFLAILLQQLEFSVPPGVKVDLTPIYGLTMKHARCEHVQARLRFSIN
In short: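 Inhibition of metabolism of fluorometric substrates (Cypex protocol); IC50 values are the mean of three experiments ± standard deviation.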

[3] = Intrinsic clearance in cynomolgus monkey hepatocytes measured per gram of liver at 0.54 to 0.7 X 10^6 cells/ml cell density; format: ADME, cell-based, Macaca fascicularis, Hepatocyte
In short: (§1)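 Intrinsic clearance in hepatocytes expressed as mL/min/g liver. Cell densities were 0.15–0.2 × 10^6 cells/mL or 0.54–0.7 × 10^6 cells/mL.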

[4] = biological target: T1, Prostaglandin E2 receptor EP1 subtype; experiment: Displacement of [3H]PGE2 from human EP1 receptor expressed in CHO cells; format: cell-based
In short: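 Radioligand binding with [3H]-PGE2 in CHO cells overexpressing human EP1 receptor. Values are the mean of at least three experiments with standard deviations.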

[5] = test system: Hepatocyte; experiment: Intrinsic clearance in human hepatocytes measured per gram of liver at 0.15 to 0.2 X 10^6 cells/ml cell density; format: ADME, cell-based; in short: as §1
[6] = biological target: T3, Thromboxane A2 receptor (Homo sapiens, UniProt P21731); experiment: Inhibition of TP receptor
T3 sequence (P21731 whole entry): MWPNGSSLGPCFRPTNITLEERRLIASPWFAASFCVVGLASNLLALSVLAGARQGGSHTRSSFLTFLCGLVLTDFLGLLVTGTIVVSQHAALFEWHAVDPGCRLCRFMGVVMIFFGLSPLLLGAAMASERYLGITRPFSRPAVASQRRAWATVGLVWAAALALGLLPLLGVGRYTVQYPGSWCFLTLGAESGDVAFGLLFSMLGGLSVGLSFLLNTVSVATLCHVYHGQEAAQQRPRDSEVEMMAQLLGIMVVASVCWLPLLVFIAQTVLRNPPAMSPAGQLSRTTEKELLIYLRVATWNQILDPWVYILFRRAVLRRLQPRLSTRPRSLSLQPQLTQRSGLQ

[7] = Drug level in blood of complete Freund's adjuvant induced rat inflammatory pain model at 10 mg/kg, bid measured after 1 hr on day 1; format: ADME, organism-based; design: dose 10 mg/kg; settings: read-out: Drug uptake
In short: (§2)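 Satellite group dosed at 10 mg/kg b.i.d. for 5 days; blood sampled 1 h post-dose on day 1 and on day 5.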

[8] = Drug level in blood of complete Freund's adjuvant induced rat inflammatory pain model at 10 mg/kg, bid measured after 1 hr on day 5; format: ADME, organism-based; design: dose 10 mg/kg; settings: read-out: Drug uptake; in short: as §2
[9] = Drug level in brain of complete Freund's adjuvant-induced rat inflammatory pain model at 1 mg/kg, po administered after 23 hrs of adjuvant challenge measured after 1 hr; format: ADME, organism-based; design: dose 1 mg/kg, route oral; settings: read-out: Drug uptake
In short: (§3)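 CFA rat study: oral doses of 1, 3 or 10 mg/kg given 23 h after intraplantar adjuvant, samples 1 h post-dose. Blood values are the mean from seven animals. Brain values are the mean from three animals.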

[10] = Drug level in brain of complete Freund's adjuvant-induced rat inflammatory pain model at 10 mg/kg, po administered after 23 hrs of adjuvant challenge measured after 1 hr; format: ADME, organism-based; design: dose 10 mg/kg, route oral; settings: brain, read-out: Drug uptake; in short: as §3
[11] = Ratio of drug level in brain to blood in complete Freund's adjuvant-induced rat inflammatory pain model at 1 mg/kg, po administered after 23 hrs of adjuvant challenge measured after 1 hr; format: ADME, organism-based; design: dose 1 mg/kg, route oral; settings: brain and blood
In short: (§4)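 Rat CFA inflammatory pain model: oral dosing at 1, 3 or 10 mg/kg 23 h after intraplantar adjuvant; blood and brain sampled 1 h post-dose from the same animal; Br:Bl ratio is the mean from three animals.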

[12] = Ratio of drug level in brain to blood in complete Freund's adjuvant-induced rat inflammatory pain model at 10 mg/kg, po administered after 23 hrs of adjuvant challenge measured after 1 hr; format: ADME, organism-based; design: dose 10 mg/kg, route oral; settings: brain and blood; in short: as §4
[13] = Drug level in rat brain at 0.5 mg/kg/hr administered by infusion for 12 hrs; format: ADME, organism-based; settings: intravenous, read-out: Drug uptake
In short: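 Steady-state 12 h infusion at 5 mL/kg/h to reach a target dose of 0.5 mg/kg/h; blood and brain concentrations measured. Data are the mean from three animals.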

[14] = Volume of distribution at steady state in Sprague-Dawley rat at 1 mg/kg administered by intravenous infusion for 1 hr; format: ADME, organism-based; design: dose 1 mg/kg, route intravenous; settings: in vivo, read-out: Vdss
[15] = Oral bioavailability in Sprague-Dawley rat at 3 mg/kg; format: ADME, organism-based; settings: in vivo
In short: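 Single oral dose of 3 mg/kg in 1% (w/v) methylcellulose vehicle. Rats were male Sprague-Dawley; dogs were beagle. Bioavailability (Fpo) determined.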

[16] = Clearance in Beagle dog blood at 1 mg/kg administered by intravenous infusion for 1 hr; format: ADME, organism-based, Canis lupus familiaris; design: dose 1 mg/kg, route intravenous
In short: (§5)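 Intravenous administration as a 1 h infusion of a 1 mg/kg dose. Rats were male Sprague-Dawley; dogs were beagle; monkeys were cynomolgus. Blood clearance, Vss and half-life determined.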

[17] = Volume of distribution at steady state in Beagle dog at 1 mg/kg administered by intravenous infusion for 1 hr; format: ADME, organism-based, Canis lupus familiaris; design: dose 1 mg/kg, route intravenous; settings: in vivo, read-out: Vdss
[18] = Clearance in cynomolgus monkey blood at 1 mg/kg administered by intravenous infusion for 1 hr; format: ADME, organism-based, Macaca fascicularis; design: dose 1 mg/kg, route intravenous; in short: as §5
[19] = Volume of distribution at steady state in cynomolgus monkey at 1 mg/kg administered by intravenous infusion for 1 hr; format: ADME, organism-based, Macaca fascicularis; design: dose 1 mg/kg, route intravenous; settings: in vivo, read-out: Vdss
[20] = Oral bioavailability in cynomolgus monkey at 3 mg/kg; format: ADME, organism-based, Macaca fascicularis; settings: in vivo

O=C([O-])c1cccc(Cc2cc(Cl)ccc2OCc2ccc(Cl)cc2F)n1.[Na+]
Kb [1]: 7.94 nM | IC50 [2]: 20 µM | CL [3]: 2.7 mL/min/g | IC50 [4]: 12.6 nM | CL [5]: 3.7 mL/min/g | Ki [6]: 10 nM | concentration at 1 h [7]: 2390 nM | concentration at 1 h [8]: 2610 nM | concentration at 1 h [9]: 60 nM | concentration at 1 h [10]: 501 nM | Kp at 1 h [11]: 0.37 | Kp at 1 h [12]: 0.39 | concentration at 12 h [13]: 225 nM | Vd [14]: 2.1 L/kg | bioavailability [15]: 94% | clearance [16]: 18 mL/min/kg | Vd [17]: 0.6 L/kg | clearance [18]: 41 mL/min/kg | Vd [19]: 0.6 L/kg | bioavailability [20]: 7%

From ChEMBL document CHEMBL1138602, “Discovery of sodium 6-[(5-chloro-2-{[(4-chloro-2-fluorophenyl)methyl]oxy}phenyl)methyl]-2-pyridinecarboxylate (GSK269984A) an EP(1) receptor antagonist for the treatment of inflammatory pain” (Bioorg Med Chem Lett, 2009)
